Measured values from ChEMBL document CHEMBL3580599, “Synthesis and Biological Evaluation of Novel Homoisoflavonoids for Retinal Neovascularization” (J Med Chem, 2015).

Experiments:
[1] = Growth inhibition of human HREC cells assessed as reduction in cell number after 48 hrs by alamarBlue based fluorescence assay; type: functional
In short: (§1)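 Cells (2,500 per well in growth medium) were allowed 24 h, then exposed 48 h to compound over 0.5 nM–500 μM. alamarBlue was added and fluorescence read 4 h later (ex 560/em 590 nm). Dose-response curves were fitted relative to DMSO control; compounds not reducing cell number ≥50% at the top concentration were reported as GI50 >100 μM.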

[2] = Growth inhibition of human HUVEC cells assessed as reduction in cell number after 48 hrs by alamarBlue based fluorescence assay; in short: as §1
[3] = Growth inhibition of human 92-1 cells assessed as reduction in cell number after 48 hrs by alamarBlue based fluorescence assay; type: functional; in short: as §1
Y79 = assay: Growth inhibition of human Y79 cells assessed as reduction in cell number after 48 hrs by alamarBlue based fluorescence assay; type: functional; details: Y79, 48 h; in short: as §1

COc1ccc(/C=C2\COc3cc(OC)c(OC)c(OC)c3C2=O)cc1O
GI50 [1]: 46 µM | GI50 at 48 h [2]: 5.6 µM | GI50 [3]: 0.22 µM | GI50 (Y79): 44 µM

COc1ccc(CC2COc3cc(OC)c(OC)c(OC)c3C2=O)cc1OC(=O)[C@H](CC(C)C)NC(=O)OC(C)(C)C (some centres not stated)
GI50 [1]: 0.13 µM | GI50 at 48 h [2]: > 100 µM | GI50 [3]: > 100 µM | GI50 (Y79): > 100 µM

C=CCOc1ccc(C[C@H](NC(=O)OC(C)(C)C)C(=O)Nc2cc(CC3COc4cc(OC)c(OC)c(OC)c4C3=O)ccc2OC)cc1 (some centres not stated)
GI50 [1]: 13 µM | GI50 at 48 h [2]: 4.5 µM | GI50 [3]: 1.9 µM | GI50 (Y79): 2.5 µM

CCNC(=O)N[C@@H](Cc1ccccc1)C(=O)Oc1cc(CC2COc3cc(OC)c(OC)c(OC)c3C2=O)ccc1OC (some centres not stated)
GI50 [1]: 1 µM | GI50 at 48 h [2]: 34 µM | GI50 [3]: 98 µM | GI50 (Y79): 48 µM

COc1cc2c(c(OC)c1OC)C(=O)/C(=C/c1ccc(OCc3ccccc3)c(OCc3ccccc3)c1)CO2
GI50 [1]: 72 µM | GI50 at 48 h [2]: 43 µM | GI50 [3]: > 100 µM | GI50 (Y79): 32 µM

CC[C@H](C)[C@H](NC(=O)OC(C)(C)C)C(=O)Oc1cc(CC2COc3cc(OC)c(OC)c(OC)c3C2=O)ccc1OC (some centres not stated)
GI50 [1]: 3.1 µM | GI50 at 48 h [2]: > 100 µM | GI50 [3]: > 100 µM | GI50 (Y79): 24 µM

COc1ccc(CC2COc3cc(OC)c(OC)c(OC)c3C2=O)cc1OC(=O)[C@H](CCc1ccccc1)NC(=O)OC(C)(C)C (some centres not stated)
GI50 [1]: 0.17 µM | GI50 at 48 h [2]: > 100 µM | GI50 [3]: > 100 µM | GI50 (Y79): > 100 µM

COc1ccc(CC2COc3cc(OC)c(OC)c(OC)c3C2=O)cc1OC(=O)/C=C/c1ccccc1 (configuration not stated)
GI50 [1]: 0.17 µM | GI50 at 48 h [2]: > 100 µM | GI50 [3]: > 100 µM | GI50 (Y79): > 100 µM

COc1ccc(/C=C2\COc3cc(OC)c(OC)c(OC)c3C2=O)cc1[N+](=O)[O-]
GI50 [1]: 4.8 µM | GI50 at 48 h [2]: 15 µM | GI50 [3]: 12 µM | GI50 (Y79): 2.2 µM

COc1cc(OC)c2c(c1)OC/C(=C\c1ccc(OC)c(O)c1)C2=O
GI50 [1]: 42 µM | GI50 at 48 h [2]: 15 µM | GI50 [3]: > 100 µM | GI50 (Y79): 14 µM

COc1cc2c(c(OC)c1OC)C(=O)C(Cc1ccccc1)CO2 (configuration not stated)
GI50 [1]: > 100 µM | GI50 at 48 h [2]: > 100 µM | GI50 [3]: > 100 µM | GI50 (Y79): > 100 µM

COC(=O)c1cc(/C=C2\COc3cc(OC)c(OC)c(OC)c3C2=O)ccc1OC
GI50 [1]: 5.6 µM | GI50 at 48 h [2]: 3.2 µM | GI50 [3]: > 100 µM | GI50 (Y79): 6.1 µM

COc1cc(/C=C2\COc3cc(OC)c(OC)c(OC)c3C2=O)ccc1O
GI50 [1]: 3.3 µM | GI50 at 48 h [2]: 6.2 µM | GI50 [3]: 26 µM | GI50 (Y79): 5.2 µM

COc1ccc(CC2COc3cc(OC)c(OC)c(OC)c3C2=O)cc1NC(=O)[C@H](Cc1ccc(OCc2ccccc2)cc1)NC(=O)OC(C)(C)C (some centres not stated)
GI50 [1]: > 100 µM | GI50 at 48 h [2]: > 100 µM | GI50 [3]: > 100 µM | GI50 (Y79): 0.39 µM

COc1ccc(CC2COc3cc(O)c(OC)c(OC)c3C2=O)cc1O (configuration not stated)
GI50 [1]: > 100 µM | GI50 at 48 h [2]: > 100 µM | GI50 [3]: > 100 µM | GI50 (Y79): > 100 µM

COc1ccc(CC2COc3cc(OC)c(O)c(O)c3C2=O)cc1O (configuration not stated)
GI50 [1]: 45 µM | GI50 at 48 h [2]: 18 µM | GI50 [3]: 10 µM | GI50 (Y79): > 100 µM

COc1cc2c(c(OC)c1OC)C(=O)/C(=C/c1ccc(O)c(O)c1)CO2
GI50 [1]: 7.6 µM | GI50 at 48 h [2]: 5 µM | GI50 [3]: 9.5 µM | GI50 (Y79): 4 µM

COc1ccc(CC2COc3cc(OC)c(OC)c(OC)c3C2=O)cc1C(=O)O (configuration not stated)
GI50 [1]: > 100 µM | GI50 at 48 h [2]: 92 µM | GI50 [3]: > 100 µM | GI50 (Y79): > 100 µM

COc1ccc(CC2COc3cc(OC)c(OC)c(OC)c3C2=O)cc1OC(=O)[C@H](Cc1ccccc1)NS(=O)(=O)c1ccc(C)cc1 (some centres not stated)
GI50 [1]: 1.5 µM | GI50 at 48 h [2]: 22 µM | GI50 [3]: > 100 µM | GI50 (Y79): > 100 µM

COc1ccc(CC2COc3cc(O)c(OC)c(O)c3C2=O)cc1O (configuration not stated)
GI50 [1]: 0.22 µM | GI50 at 48 h [2]: 0.38 µM | GI50 [3]: 48 µM | GI50 (Y79): 9.8 µM

C=CCOc1cc(/C=C2\COc3cc(OC)c(OC)c(OC)c3C2=O)ccc1OC
GI50 [1]: 3.9 µM | GI50 at 48 h [2]: 12 µM | GI50 [3]: 1.1 µM | GI50 (Y79): 2.8 µM

COc1ccc(CC2COc3cc(OC)c(OC)c(OC)c3C2=O)cc1OC(=O)c1ccccc1 (configuration not stated)
GI50 [1]: 0.65 µM | GI50 at 48 h [2]: > 100 µM | GI50 [3]: > 100 µM | GI50 (Y79): > 100 µM

C=CCOc1ccc(C[C@H](NC(=O)OC(C)(C)C)C(=O)Oc2cc(CC3COc4cc(OC)c(OC)c(OC)c4C3=O)ccc2OC)cc1 (some centres not stated)
GI50 [1]: 0.16 µM | GI50 at 48 h [2]: 0.091 µM | GI50 [3]: > 100 µM | GI50 (Y79): 52 µM

COc1cc(/C=C2\COc3cc(OC)c(OC)c(OC)c3C2=O)ccc1OCc1ccccc1
GI50 [1]: 35 µM | GI50 at 48 h [2]: 52 µM | GI50 [3]: 68 µM | GI50 (Y79): 14 µM

COc1ccc(CC2COc3cc(OC)c(OC)c(OC)c3C2=O)cc1OC(=O)[C@H](Cc1ccccc1)NC(=O)OCc1ccccc1 (some centres not stated)
GI50 [1]: 0.14 µM | GI50 at 48 h [2]: > 100 µM | GI50 [3]: > 100 µM | GI50 (Y79): > 100 µM

COc1ccc(CC2COc3cc(OC)c(OC)c(OC)c3C2=O)cc1O (configuration not stated)
GI50 [1]: 2 µM | GI50 at 48 h [2]: 12 µM | GI50 [3]: > 100 µM | GI50 (Y79): > 100 µM

COc1ccc(/C=C2\COc3cc(OC)c(OC)c(OC)c3C2=O)cc1F
GI50 [1]: 2.8 µM | GI50 at 48 h [2]: 7.6 µM | GI50 [3]: 7 µM | GI50 (Y79): 9.8 µM

CCN(CC)C(=O)Oc1cc(CC2COc3cc(OC)c(OC)c(OC)c3C2=O)ccc1OC (configuration not stated)
GI50 [1]: 49 µM | GI50 at 48 h [2]: > 100 µM | GI50 [3]: > 100 µM | GI50 (Y79): 24 µM

COc1cc(OC)c2c(c1)OCC(Cc1ccc(OC)c(O)c1)C2=O (configuration not stated)
GI50 [1]: 1.6 µM | GI50 at 48 h [2]: 2.5 µM | GI50 [3]: > 100 µM | GI50 (Y79): 4.2 µM

COc1ccc(CC2COc3cc(OC)c(OC)c(OC)c3C2=O)cc1OCc1ccccc1 (configuration not stated)
GI50 [1]: 22 µM | GI50 at 48 h [2]: > 100 µM | GI50 [3]: 61 µM | GI50 (Y79): 20 µM

COc1ccc(/C=C2\COc3cc(OC)c(OC)c(OC)c3C2=O)cc1OCc1ccccc1
GI50 [1]: 4.3 µM | GI50 at 48 h [2]: 16 µM | GI50 [3]: 3.5 µM | GI50 (Y79): 33 µM

COc1ccc(CC2COc3cc(OC)c(OC)c(OC)c3C2=O)cc1OC(=O)[C@H](Cc1ccc(OCc2ccccc2)cc1)NC(=O)OC(C)(C)C (some centres not stated)
GI50 [1]: 0.51 µM | GI50 at 48 h [2]: > 100 µM | GI50 [3]: > 100 µM | GI50 (Y79): > 100 µM

COC(=O)c1cc(CC2COc3cc(OC)c(OC)c(OC)c3C2=O)ccc1OC (configuration not stated)
GI50 [1]: 18 µM | GI50 at 48 h [2]: 17 µM | GI50 [3]: > 100 µM | GI50 (Y79): 40 µM

COc1ccc(CC2COc3cc(OC)c(OC)c(OC)c3C2=O)cc1OC(=O)CCc1ccccc1 (configuration not stated)
GI50 [1]: 0.22 µM | GI50 at 48 h [2]: 38 µM | GI50 [3]: > 100 µM | GI50 (Y79): > 100 µM

COc1ccc(CC2COc3cc(OC)c(OC)c(OC)c3C2=O)cc1NC(=O)[C@H](Cc1ccccc1)NC(=O)OC(C)(C)C (some centres not stated)
GI50 [1]: 22 µM | GI50 at 48 h [2]: 8.6 µM | GI50 [3]: 3.1 µM | GI50 (Y79): 4.7 µM

COc1ccc(CC2COc3cc(OC)c(OC)c(O)c3C2=O)cc1O (configuration not stated)
GI50 [1]: > 100 µM | GI50 at 48 h [2]: 44 µM | GI50 [3]: > 100 µM | GI50 (Y79): > 100 µM

COc1ccc(CC2COc3cc(OC)c(OC)c(OC)c3C2=O)cc1N (configuration not stated)
GI50 [1]: 1.1 µM | GI50 at 48 h [2]: 0.51 µM | GI50 [3]: > 100 µM | GI50 (Y79): > 100 µM

CCCCNC(=O)N[C@@H](Cc1ccccc1)C(=O)Oc1cc(CC2COc3cc(OC)c(OC)c(OC)c3C2=O)ccc1OC (some centres not stated)
GI50 [1]: 1.4 µM | GI50 at 48 h [2]: > 100 µM | GI50 [3]: > 100 µM | GI50 (Y79): 64 µM
